GalR3 antagonist: GalR3 antagonists in HEK293 cells, primary screen, cell-based, fluorescence readout; HEK293 GalR3-CNG cAMP membrane potential fluorescence; galR3 body fused to GalR1 C-terminus; inhibition, % at 3 µM; 360,000 tested, 0.44% active; AID 651719, 2012;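 active = inhibition above the screen-wide average plus 3 SD, cut at about 13% in these data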;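 also: forskolin and galanin both at EC90 stimulate the cells; cAMP rise reported by CNG channel membrane potential dye signal; 0% = forskolin plus galanin with DMSO and 100% = forskolin alone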
Target sequence (O60755 1-299 limits assumed): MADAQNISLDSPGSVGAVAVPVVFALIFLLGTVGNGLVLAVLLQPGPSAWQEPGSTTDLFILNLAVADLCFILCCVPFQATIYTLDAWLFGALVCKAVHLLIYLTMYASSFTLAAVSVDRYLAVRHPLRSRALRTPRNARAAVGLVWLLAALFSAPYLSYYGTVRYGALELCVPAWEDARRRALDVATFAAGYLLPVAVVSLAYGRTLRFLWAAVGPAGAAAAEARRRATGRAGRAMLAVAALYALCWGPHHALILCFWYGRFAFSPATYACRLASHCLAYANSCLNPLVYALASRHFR
CHT inh: inhibitors of human choline transporter CHT; 310,000 tested, 0.86% active; AID 488975, 2010; B-score at 10 µM; CHT-expressing cells, membrane potential dye, choline response; active compounds read low;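 active = B-score over 3 SD under the library average, and starting fluorescence ratio not unusually high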;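 also: choline stimulus applied at its EC90 after an EC20 pre-addition; B-score computed on integrated fluorescence ratio after choline addition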
NR2F2 inh: NR2F2 transcriptional activity inhibitors, primary screen, cell-based, luciferase reporter, HEK293T, luminescence. COUP transcription factor 2 (Homo sapiens), P24468. HEK293T NGFI-A luciferase reporter. inhibition, % at 8.6 µM. 370,000 tested, 0.7% active. AID 686940, 2013;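 active = inhibition above a per-plate cutoff, mean inhibition of test wells between control levels plus 3 SD, cut at about 38% in these data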;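 also: cells cotransfected with COUP-TFII expression vector driving the NGFI-A reporter; 0% = median of COUP-TF2 test wells and 100% = reporter-only cells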
NR2E3 ag-1: inhibitors of NR2E3-RetCOR corepressor binding, primary screen, NR2E3 agonist project, biochemical, TR-FRET, GST-NR2E3, biotin-RetCOR | Photoreceptor-specific nuclear receptor (Homo sapiens), Q9Y5X4 | 320,000 tested, 0.12% active | inhibition of corepressor binding, % at 4.78 µM | 1536-well;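 active = percent inhibition above the cutoff of mean plus 3 SD of all tested compounds, set per screening campaign, cut at about 20% in these data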;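 also: 0% = DMSO wells and 100% = biotin wells as full block of FRET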
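Test system: GST-NR2E3 and biotin-RetCOR proteins | Quantity: 1.35 nM GST-tagged NR2E3 final | Medium: Tris pH 7.5 | Also added: 7 nM biotin-RetCOR | Dosing: Compound at 4.8 µM, single dose | Timing: 5 h at 4 °C | Detection: Time-resolved FRET | Read-out basis: Percent inhibition | Benchmarks: Biotin wells as high control, 0.6% DMSO wells as low control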
CHT allo act: CHT positive allosteric modulators, primary screen, cell-based, membrane potential dye, choline EC20 | CHT-expressing cells; active compounds read high; LV-AA mutant CHT in HEK293 cells | B-score at 10 µM | 310,000 tested, 0.49% active;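 active = initial fluorescence not abnormally high and integrated response B-score, plate-corrected, over 3 SD above library mean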
NR2E3 ag-2: NR2E3 agonists in two-hybrid cells, primary screen, cell-based, luminescence, CHO-S, Gal4-NCOR/VP16-NR2E3; Photoreceptor-specific nuclear receptor (Homo sapiens), Q9Y5X4; luciferase; inhibition of corepressor binding, % at 3.98 µM; 360,000 tested, 0.35% active; AID 602229, 2012;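 active = inhibition above the mean of all tested compounds plus 3 SD, cut at about 70% in these data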;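 also: 0% = DMSO with NR2E3 transfected cells and 100% = cells lacking NR2E3 construct; higher means lower luciferase signal from less NR2E3 corepressor binding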
CHT activ conf: CHT activators, confirmation, cell-based, membrane potential dye, duplicate; CHT-expressing cells, membrane potential dye fluorescence (FDSS); % of choline EC20–EC90 response window; HEK293 expressing CHT LV-AA mutant; choline added at its EC20; activation, % at 10 µM; AID 504833, 2011; shares compounds with CHT allo act; 2,500 tested, 91% active;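 active = primary screen active, with duplicate mean activation above negative control mean plus 3 SD, cut at about 11% in these data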
HEK293 MP dye: membrane potential response in parental HEK293 cells, counter-screen for CHT activator project, cell-based, membrane potential dye | 2,500 tested, 62% active | ratio readout change at 10 µM, hits read low | AID 623908, 2012 | membrane potential dye fluorescence (FDSS); measured after EC20 choline addition | shares compounds with CHT allo act;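 active = duplicate-averaged ratio beyond 3 SD from buffer wells, up or down, though filed actives are nearly all decreases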
Starred values were filed as active, the others as inactive; i = inactive; . = no result shown. A selection: hits, their analogues and other compounds. The true share with any hit is near 2.3%.

SMILES	GalR3 antagonist	CHT inh	NR2F2 inh	NR2E3 ag-1	CHT allo act	NR2E3 ag-2	CHT activ conf	HEK293 MP dye
c1cnc2c(c1)ccc1cccnc12	3	i	5	4	6.6*	38	62*	-105*
CCN(CC)C(=O)CC[C@H]1CC[C@]2(CCCN(Cc3nccs3)C2)O1	.	.	-2	.	.	.	.	.
CCCCn1c(NC(=O)CC)c(C#N)c2nc3ccccc3nc21	-3	i	5	-1	i	12	.	.
Cc1cc(N2CCOCC2)c2c(N)cc(C)c(C)c2n1	-3	i	0	0	i	-17	55*	-73*
COC(=O)[C@]12C[C@H](CC(=O)NCCCCc3ccccc3)C(=O)N(Cc3ccc(Cl)cc3Cl)C1=C[C@H](C(C)C)O[C@@H]2C1CC1	.	.	1	.	.	.	.	.
COc1cccc(C(=O)NCC(c2cccs2)N2CCc3ccccc32)c1 (stereo not given)	-2	i	5	-4	6.4*	10	25*	i
Nc1ccc(N2CCCCC2)cc1N1CCCCC1	-2	i	29	-3	7.9*	2	49*	-32*
Cn1c(SCc2nc3ccccc3c(=O)[nH]2)nc2ccccc21	2	i	3	-1	i	-22	.	.
CCOC(=O)C1(Cc2ccccc2)CCN(CC2CC=CCC2)CC1 (stereo not given)	-9	i	-4	0	i	10	2	i
CC[n+]1c(/C=C/c2ccc(OC(C)=O)c(OC)c2)ccc2ccccc21	-9	i	-50	.	7.2*	-88	45*	-74*
O=C(N/N=C/c1ccc(O)cc1)c1cc[n+](Cc2ccccc2)cc1	5	i	-14	-4	i	-10	37*	-29*
Clc1ccc(COn2c(-c3ccccc3)nc3ccccc32)cc1	-11	i	27	-1	6.5*	-39	26*	i
O=C(COc1ccc(Br)cc1CNC1CCCC1)Nc1ccccc1	-11	i	-2	0	i	2	7	i
O=c1c2cc(Cl)ccc2nc(-c2ccccc2)n1O	-6	i	7	2	i	-39	.	.
Cc1ccc(C2CCC3(CCC(=O)N3CCOC(=O)Nc3ccc(F)cc3)CC2)cc1 (stereo not given)	.	.	-1	.	.	.	.	.
Cc1ccc(-c2nnc(CCC(=O)N(C)Cc3nccs3)o2)s1	-8	i	12	0	i	-27	.	.
CCOC(=O)CNC(=O)CSc1nnc(-c2ccc(C(C)(C)C)cc2)n1-c1ccc(Cl)cc1	.	.	13	.	.	.	.	.
COC(=O)C1=C(C)N(Cc2ccccc2)C(=NCc2ccc(OC)cc2)N[C@H]1c1cccc(F)c1	-5	i	-13	4	i	12	20*	i
CSc1nnc(N2C(=O)C(O)=C(C(=O)c3ccco3)C2c2cccc(Cl)c2)s1 (stereo not given)	-1	i	15	10	i	-46	.	.
O=C(COc1ccc([N+](=O)[O-])cc1)Nc1ccncc1	-3	i	15	5	i	15	45*	-48*
CC1CCC2(CC1)CCN(CCCOC(=O)NCc1ccc(Cl)cc1)C2=O (stereo not given)	.	.	2	.	.	.	.	.

Screening results (PubChem)
